Results from ChEMBL document CHEMBL1149869, “Antifungal and antimycobacterial activity of 1-(3,5-diaryl-4,5-dihydro-1H-pyrazol-4-yl)-1H-imidazole derivatives” (2008).
≈ marks a conversion by molar mass, not a printed value.

How the values were obtained:
Assay type in all cases: functional
Candida albicans [1] = experiment: Antifungal activity against Candida albicans 685 after 48 hrs
Summary of the method: (§1)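 Clinical isolate C. albicans 685 tested by NCCLS (1997) reference broth method; compound stocks 2 mg/mL in DMSO; miconazole and amphotericin B as standards; MIC read after 24 and 48 h incubation, each determined twice in duplicate experiments.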

Candida albicans [2] = experiment: Antifungal activity against Candida albicans 685 after 24 hrs; summary of the method: as §1
[3] = system: Mycobacterium tuberculosis; experiment: Antitubercular activity against Mycobacterium tuberculosis H37Rv micro-dilution Resazurin assay
Summary of the method: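 Microdilution Resazurin assay (MRA) run for 1 week against reference strain M. tuberculosis H37Rv. Compound stocks were 2 mg/mL in DMSO, with DMSO tested up to 2% (v/v). MIC was the lowest concentration preventing the blue-to-pink Resazurin colour change, read visually twice in duplicate experiments. Viable counts on agar from control and test wells.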

CN1N=C(c2ccc(Br)cc2)[C@@H](n2ccnc2)[C@H]1c1ccc(Br)cc1 (racemic)
MIC (Candida albicans [1]): 0.06 µg/mL (≈ 0.13 µM)
MIC (Candida albicans [2]): 0.06 µg/mL (≈ 0.13 µM)
MIC [3]: 8 µg/mL (≈ 17.4 µM)

Cc1ccc(C2=NN(C)[C@H](c3ccc(C)cc3)[C@@H]2n2ccnc2)cc1 (racemic)
MIC (Candida albicans [1]): 64 µg/mL (≈ 194 µM)
MIC (Candida albicans [2]): 4 µg/mL (≈ 12.1 µM)
MIC [3]: 16 µg/mL (≈ 48.4 µM)

Brc1ccc(C2=NN[C@H](c3ccc(Br)cc3)[C@H]2n2ccnc2)cc1 (racemic)
MIC (Candida albicans [1]): 8 µg/mL (≈ 17.9 µM)
MIC (Candida albicans [2]): 4 µg/mL (≈ 8.97 µM)
MIC [3]: 8 µg/mL (≈ 17.9 µM)

Clc1ccc(C2=NN[C@H](c3ccc(Cl)cc3)[C@H]2n2ccnc2)cc1 (racemic)
MIC (Candida albicans [1]): 16 µg/mL (≈ 44.8 µM)
MIC (Candida albicans [2]): 4 µg/mL (≈ 11.2 µM)
MIC [3]: 8 µg/mL (≈ 22.4 µM)

Clc1ccc(C2=NN[C@H](c3ccc(Cl)cc3Cl)[C@H]2n2ccnc2)c(Cl)c1 (racemic)
MIC (Candida albicans [1]): 64 µg/mL (≈ 150 µM)
MIC (Candida albicans [2]): 8 µg/mL (≈ 18.8 µM)
MIC [3]: 8 µg/mL (≈ 18.8 µM)

CN1N=C(c2ccc(Cl)cc2)[C@@H](n2ccnc2)[C@H]1c1ccc(Cl)cc1 (racemic)
MIC (Candida albicans [1]): 0.06 µg/mL (≈ 0.162 µM)
MIC (Candida albicans [2]): 0.06 µg/mL (≈ 0.162 µM)
MIC [3]: 8 µg/mL (≈ 21.5 µM)

CN1N=C(c2ccc(Cl)cc2Cl)[C@@H](n2ccnc2)[C@H]1c1ccc(Cl)cc1Cl (racemic)
MIC (Candida albicans [1]): 32 µg/mL (≈ 72.7 µM)
MIC (Candida albicans [2]): 0.12 µg/mL (≈ 0.273 µM)
MIC [3]: 16 µg/mL (≈ 36.4 µM)

Cc1ccc(C2=NN[C@@H](c3ccc(C)cc3)[C@@H]2n2ccnc2)cc1 (racemic)
MIC (Candida albicans [1]): 64 µg/mL (≈ 202 µM)
MIC (Candida albicans [2]): 8 µg/mL (≈ 25.3 µM)
MIC [3]: 16 µg/mL (≈ 50.6 µM)

c1ccc(C2=NN(c3ccccc3)[C@H](c3ccccc3)[C@H]2n2ccnc2)cc1 (racemic)
MIC (Candida albicans [1]): 1 µg/mL (≈ 2.74 µM)
MIC (Candida albicans [2]): 0.06 µg/mL (≈ 0.165 µM)
MIC [3]: 8 µg/mL (≈ 22 µM)

Cc1ccc(C2=NN(c3ccccc3)[C@H](c3ccc(C)cc3)[C@H]2n2ccnc2)cc1 (racemic)
MIC (Candida albicans [1]): 64 µg/mL (≈ 163 µM)
MIC (Candida albicans [2]): 8 µg/mL (≈ 20.4 µM)
MIC [3]: 4 µg/mL (≈ 10.2 µM)

Brc1ccc(C2=NN(c3ccccc3)[C@H](c3ccc(Br)cc3)[C@H]2n2ccnc2)cc1 (racemic)
MIC (Candida albicans [1]): 64 µg/mL (≈ 123 µM)
MIC (Candida albicans [2]): 1 µg/mL (≈ 1.91 µM)
MIC [3]: 8 µg/mL (≈ 15.3 µM)

Clc1ccc(C2=NN(c3ccccc3)[C@H](c3ccc(Cl)cc3Cl)[C@H]2n2ccnc2)c(Cl)c1 (racemic)
MIC (Candida albicans [1]): > 64 µg/mL
MIC (Candida albicans [2]): 2 µg/mL (≈ 3.98 µM)
MIC [3]: 4 µg/mL (≈ 7.96 µM)

Cc1ccc(C2=NN(c3ccc(F)cc3)[C@H](c3ccc(C)cc3)[C@H]2n2ccnc2)cc1 (racemic)
MIC (Candida albicans [1]): 64 µg/mL (≈ 156 µM)
MIC (Candida albicans [2]): 64 µg/mL (≈ 156 µM)
MIC [3]: 4 µg/mL (≈ 9.74 µM)

Fc1ccc(N2N=C(c3ccc(Cl)cc3)[C@H](n3ccnc3)[C@H]2c2ccc(Cl)cc2)cc1 (racemic)
MIC (Candida albicans [1]): > 64 µg/mL
MIC (Candida albicans [2]): 2 µg/mL (≈ 4.43 µM)
MIC [3]: 4 µg/mL (≈ 8.86 µM)

Fc1ccc(N2N=C(c3ccc(Br)cc3)[C@H](n3ccnc3)[C@H]2c2ccc(Br)cc2)cc1 (racemic)
MIC (Candida albicans [1]): > 64 µg/mL
MIC (Candida albicans [2]): 8 µg/mL (≈ 14.8 µM)
MIC [3]: 4 µg/mL (≈ 7.4 µM)

Fc1ccc(N2N=C(c3ccccc3)[C@H](n3ccnc3)[C@H]2c2ccccc2)cc1 (racemic)
MIC (Candida albicans [1]): 1 µg/mL (≈ 2.61 µM)
MIC (Candida albicans [2]): 0.06 µg/mL (≈ 0.157 µM)
MIC [3]: 8 µg/mL (≈ 20.9 µM)

Fc1ccc(N2N=C(c3ccc(Cl)cc3Cl)[C@@H](n3ccnc3)[C@@H]2c2ccc(Cl)cc2Cl)cc1 (racemic)
MIC (Candida albicans [1]): > 64 µg/mL
MIC (Candida albicans [2]): 1 µg/mL (≈ 1.92 µM)
MIC [3]: 16 µg/mL (≈ 30.8 µM)

Clc1ccc(C2=NN(c3ccccc3)[C@H](c3ccc(Cl)cc3)[C@H]2n2ccnc2)cc1 (racemic)
MIC (Candida albicans [1]): 64 µg/mL (≈ 148 µM)
MIC (Candida albicans [2]): 2 µg/mL (≈ 4.62 µM)
MIC [3]: 4 µg/mL (≈ 9.23 µM)

c1ccc(C2=NN[C@H](c3ccccc3)[C@H]2n2ccnc2)cc1 (racemic)
MIC (Candida albicans [1]): > 64 µg/mL
MIC (Candida albicans [2]): 16 µg/mL (≈ 55.5 µM)
MIC [3]: 16 µg/mL (≈ 55.5 µM)

CN1N=C(c2ccccc2)[C@@H](n2ccnc2)[C@H]1c1ccccc1 (racemic)
MIC (Candida albicans [1]): 64 µg/mL (≈ 212 µM)
MIC (Candida albicans [2]): 1 µg/mL (≈ 3.31 µM)
MIC [3]: 8 µg/mL (≈ 26.5 µM)

C[C@@H]1[C@H](O)[C@@H](C)/C=C/C=C/C=C/C=C/C=C/C=C/C=C/[C@H](O[C@@H]2O[C@H](C)[C@@H](O)[C@H](N)[C@@H]2O)C[C@@H]2O[C@](O)(C[C@@H](O)C[C@@H](O)[C@H](O)CC[C@@H](O)C[C@@H](O)CC(=O)O[C@H]1C)C[C@H](O)[C@H]2C(=O)O [AMPHOTERICIN B]
MIC (Candida albicans [1]): 1 µg/mL (≈ 1.08 µM)
MIC (Candida albicans [2]): 1 µg/mL (≈ 1.08 µM)

NNC(=O)c1ccncc1 [ISONIAZID]
MIC [3]: 0.5 µg/mL (≈ 3.65 µM)

Clc1ccc(COC(Cn2ccnc2)c2ccc(Cl)cc2Cl)c(Cl)c1 (stereo not given) [MICONAZOLE]
MIC (Candida albicans [1]): 0.12 µg/mL (≈ 0.288 µM)
MIC (Candida albicans [2]): 0.06 µg/mL (≈ 0.144 µM)
